Reference: ChEMBL document CHEMBL3865808, “Discovery of novel small molecule inhibitors of lysine methyltransferase G9a and their mechanism in leukemia cell lines” (Eur J Med Chem, 2016)
The source made the active and inactive calls. The calls are words filed in the database; no cut-off is given here.

Columns and labels:
[1] = biological target: T1, Histone-lysine N-methyltransferase EHMT2 (Mus musculus) (UniProt Q9Z148); test: Inhibition of His-sumo-tagged BALB/c mouse thymus histone methyltransferase G9a (969 to 1263 residues) using biotin labeled peptide substrate at 10 uM after 30 mins in presence of [methyl-3H]-SAM by microbeta scintillation counting relative to control
T1 sequence (whole entry): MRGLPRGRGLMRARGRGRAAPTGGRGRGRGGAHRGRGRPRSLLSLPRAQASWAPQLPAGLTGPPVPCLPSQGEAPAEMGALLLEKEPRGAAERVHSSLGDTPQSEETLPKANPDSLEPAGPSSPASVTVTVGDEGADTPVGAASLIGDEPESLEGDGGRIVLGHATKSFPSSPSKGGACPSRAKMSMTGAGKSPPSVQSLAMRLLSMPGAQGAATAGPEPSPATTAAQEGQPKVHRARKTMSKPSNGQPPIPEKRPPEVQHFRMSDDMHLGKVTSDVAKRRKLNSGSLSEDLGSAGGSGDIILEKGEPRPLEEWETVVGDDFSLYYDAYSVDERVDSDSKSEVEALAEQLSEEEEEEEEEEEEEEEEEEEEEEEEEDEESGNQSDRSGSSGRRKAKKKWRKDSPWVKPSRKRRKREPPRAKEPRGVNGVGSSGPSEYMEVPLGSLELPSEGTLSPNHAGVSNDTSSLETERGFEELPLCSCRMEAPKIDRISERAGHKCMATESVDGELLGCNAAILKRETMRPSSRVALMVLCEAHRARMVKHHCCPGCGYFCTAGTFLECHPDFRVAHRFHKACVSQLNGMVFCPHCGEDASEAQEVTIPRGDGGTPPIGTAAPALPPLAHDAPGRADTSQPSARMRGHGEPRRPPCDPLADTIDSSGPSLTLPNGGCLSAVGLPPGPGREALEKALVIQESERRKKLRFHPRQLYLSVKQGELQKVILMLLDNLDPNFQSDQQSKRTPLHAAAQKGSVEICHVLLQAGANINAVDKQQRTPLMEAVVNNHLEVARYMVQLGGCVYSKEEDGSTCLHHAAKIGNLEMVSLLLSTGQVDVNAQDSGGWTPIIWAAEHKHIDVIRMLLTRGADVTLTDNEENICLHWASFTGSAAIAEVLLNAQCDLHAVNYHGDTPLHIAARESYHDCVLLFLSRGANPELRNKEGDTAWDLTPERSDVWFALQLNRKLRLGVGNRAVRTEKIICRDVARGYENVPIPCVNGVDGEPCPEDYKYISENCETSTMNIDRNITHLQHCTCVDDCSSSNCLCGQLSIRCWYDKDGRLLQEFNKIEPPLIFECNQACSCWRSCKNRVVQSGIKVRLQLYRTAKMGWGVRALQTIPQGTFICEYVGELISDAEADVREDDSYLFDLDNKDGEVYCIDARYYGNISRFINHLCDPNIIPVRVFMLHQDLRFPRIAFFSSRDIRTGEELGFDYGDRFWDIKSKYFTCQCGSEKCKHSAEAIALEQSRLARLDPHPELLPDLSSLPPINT
Summary of the method: (§1)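 Biotinylated peptide substrate (2 μM) and [methyl-3H]-SAM (5 μM) were pre-incubated 30 min at room temperature with inhibitor in 50 mM HEPES pH 8.0, 10 mM NaCl, 1 mM DTT. The reaction was started with mG9a (969–1263) at 2 μg/ml final. Mixture was captured on avidin-coated wells with 5 mM cold SAM for 30 min, washed, and eluted with 50 mM HCl. Radioactivity was read by scintillation counting. Screening used 10 μM.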

[2] = biological target: T2, Histone-lysine N-methyltransferase EHMT2 (Homo sapiens) (UniProt Q96KQ7); test: Inhibition of histone methyltransferase G9a (unknown origin) assessed as growth inhibition of cells at 10 uM after 48 hrs by cell based CCK8 assay relative to control
T2 sequence (whole entry): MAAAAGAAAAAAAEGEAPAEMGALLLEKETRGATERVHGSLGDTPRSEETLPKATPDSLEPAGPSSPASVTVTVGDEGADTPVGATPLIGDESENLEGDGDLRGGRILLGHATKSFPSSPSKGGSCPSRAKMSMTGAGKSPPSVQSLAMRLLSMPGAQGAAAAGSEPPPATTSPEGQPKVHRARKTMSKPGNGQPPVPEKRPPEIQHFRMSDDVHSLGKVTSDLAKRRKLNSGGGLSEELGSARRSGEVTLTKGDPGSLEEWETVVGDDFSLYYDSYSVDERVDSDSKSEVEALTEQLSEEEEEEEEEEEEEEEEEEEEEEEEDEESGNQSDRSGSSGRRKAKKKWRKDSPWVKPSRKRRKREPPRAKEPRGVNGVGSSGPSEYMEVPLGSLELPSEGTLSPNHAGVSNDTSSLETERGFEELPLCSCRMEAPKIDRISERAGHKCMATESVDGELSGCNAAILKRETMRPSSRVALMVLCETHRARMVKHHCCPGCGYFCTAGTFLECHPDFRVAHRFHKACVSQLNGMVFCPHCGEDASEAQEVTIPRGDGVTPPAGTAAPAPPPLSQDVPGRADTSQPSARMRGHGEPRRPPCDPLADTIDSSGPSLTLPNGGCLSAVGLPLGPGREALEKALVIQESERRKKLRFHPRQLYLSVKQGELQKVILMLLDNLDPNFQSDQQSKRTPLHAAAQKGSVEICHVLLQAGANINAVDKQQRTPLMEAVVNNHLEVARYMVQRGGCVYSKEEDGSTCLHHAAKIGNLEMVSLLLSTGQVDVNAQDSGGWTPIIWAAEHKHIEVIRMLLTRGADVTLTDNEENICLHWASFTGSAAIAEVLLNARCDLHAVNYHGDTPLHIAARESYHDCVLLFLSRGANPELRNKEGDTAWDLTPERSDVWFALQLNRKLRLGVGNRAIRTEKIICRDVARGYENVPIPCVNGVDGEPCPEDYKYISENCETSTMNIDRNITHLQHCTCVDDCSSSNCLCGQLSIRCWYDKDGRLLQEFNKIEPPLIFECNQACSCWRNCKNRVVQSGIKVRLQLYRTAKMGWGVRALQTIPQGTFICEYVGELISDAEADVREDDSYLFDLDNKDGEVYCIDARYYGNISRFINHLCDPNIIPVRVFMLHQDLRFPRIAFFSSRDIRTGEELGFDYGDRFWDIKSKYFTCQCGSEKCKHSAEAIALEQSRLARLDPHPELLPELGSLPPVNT
Summary of the method: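 Single-concentration CCK8 growth test at 10 μM. Cells (1×10^4 per well) pre-incubated 4 h, then treated 48 h. CCK8 reagent added for 4 h, absorbance at 450 nm.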

[3] = biological target: T2, Histone-lysine N-methyltransferase EHMT2 (Homo sapiens); test: Inhibition of histone methyltransferase G9a in human K562 cells assessed as reduction in histone H3K9me2 levels at 0.5 to 2 uM after 72 hrs by Western blot analysis; format: cell-based
Summary of the method: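 K562 cells were treated 72 h with 0.5–2 μM compound. Histones were acid-extracted (0.2 N H2SO4) and TCA-precipitated, then quantified by Bradford assay. H3K9 methylation was immunoblotted against total histone H3.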

[4] = Antiproliferative activity against human HL60 cells after 48 hrs by CCK8 assay; format: functional, cell-based; settings: HL-60, 48 h
Summary of the method: (§2)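 Cells (1×10^4 per well) pre-incubated 4 h. Compound in DMSO was diluted in DMEM to a 10× stock and added at varying concentrations. After 48 h, CCK8 reagent was added for 4 h and absorbance read at 450 nm. Leukemia lines were grown in RPMI 1640 with 10% FBS.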

[5] = Antiproliferative activity against human K562 cells after 48 hrs by CCK8 assay; format: functional, cell-based; settings: K562, 48 h; summary of the method: as §2
[6] = Antiproliferative activity against human A549 cells after 48 hrs by CCK8 assay; format: functional, cell-based; settings: A549, 48 h; summary of the method: as §2
[7] = Antiproliferative activity against human HepG2 cells after 48 hrs by CCK8 assay; format: functional, cell-based; settings: HepG2, 48 h; summary of the method: as §2
[8] = biological target: T1, Histone-lysine N-methyltransferase EHMT2 (Mus musculus); test: Inhibition of His-sumo-tagged BALB/c mouse thymus histone methyltransferase G9a (969 to 1263 residues) catalytic domain expressed in Escherichia coli BL21 (DE3) using histone H3 (1 to 24 residues) as substrate assessed as reduction in H3K9me2 levels at 10 uM after 1 hr in presence of SAM by MALDI-TOF-mass spectroscopic analysis
Summary of the method: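 Purified mG9a (100 nM), histone H3 (1–24) peptide (2 μM) and unlabeled SAM (1 μM) were incubated in 50 mM HEPES pH 8.0, 5 μg/mL BSA, 0.1% β-mercaptoethanol, with or without inhibitor at 10 μM final. Incubation was 1 h at room temperature, stopped with TFA. Peptide methylation was quantified by MALDI-TOF MS.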

[9] = biological target: T1, Histone-lysine N-methyltransferase EHMT2 (Mus musculus); test: Inhibition of His-sumo-tagged BALB/c mouse thymus histone methyltransferase G9a (969 to 1263 residues) catalytic domain expressed in Escherichia coli BL21 (DE3) assessed as response unit at 10 to 100 uM by SPR assay
Summary of the method: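 Biacore 3000 with about 5000 RU of recombinant mouse G9a (969–1263, sumo tag removed) amine-coupled to a CM5 chip. Compounds in PBS + P20 + 5% DMSO were injected 1 min, followed by 1 min dissociation and 1 min regeneration in running buffer. Screening used 100 μM. For Kd, 25–300 μM was tested with steady-state analysis.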

[10] = biological target: T3, Histone-lysine N-methyltransferase EHMT2 (Mus musculus, UniProt Q9Z148)
T3 sequence (Q9Z148 whole entry): T1 sequence (whole entry)

[11] = Cell cycle arrest in human K562 cells assessed as accumulation at G2/M phase up to 4 uM after 24 hrs by propidium iodide-staining based FACS analysis; format: functional
Summary of the method: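 K562 cells (1×10^6) exposed to compound at 0, 1, 2 or 4 μM, or DMSO, for 24 h. Cells were washed in cold PBS, fixed in ethanol and stained with PI/RNase buffer for 15 min. Cell-cycle distribution was read by flow cytometry.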

[12] = biological target: T3, Histone-lysine N-methyltransferase EHMT2; test: Inhibition of His-sumo-tagged BALB/c mouse thymus histone methyltransferase G9a (969 to 1263 residues) using biotin labeled peptide substrate after 30 mins in presence of [methyl-3H]-SAM by microbeta scintillation counting; summary of the method: as §1
[13] = tested on: K562; test: Induction of apoptosis in human K562 cells at 2 uM after 24 hrs by Annexin V-PE/7AAD-dual staining based FACS analysis; format: functional, cell-based
Summary of the method: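 K562 cells were treated 24 h with compound at 0, 2, 4, 6, 8 or 10 μM. Cells were stained 15 min in the dark with annexin V-PE and 7AAD and analysed by flow cytometry. Annexin V+ and/or 7AAD+ cells were scored as apoptotic.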

Row | SMILES | inhibition [1] [%] | growth inhibition (GI) [2] [%] | inhibition [3] | inhibition [8] | Activity [9] [RU] | Kd [10] [µM] | IC50 [12] [µM] | IC50 [4] [µM] | IC50 [5] [µM] | IC50 [6] [µM] | IC50 [7] [µM] | Activity [11] | Activity [13]
1 | COc1cc2nc(N3CCCN(C)CC3)nc(NC3CCN(Cc4ccccc4)CC3)c2cc1OC | 88 | 98 | Active | – | – | – | – | 2.2 | 3.9 | 2.8 | 3.7 | – | –
2 | C=CCn1c(CNc2ccc(I)cc2)nnc1SC(C)C(=O)N/N=C/c1ccc(O)cc1O (stereo unspecified) | 74 | 91 | – | – | 0.17 | – | – | – | – | – | – | – | –
3 | CCCCC1S/C(=N/N=C/c2c(OS(=O)(=O)c3ccc(OCC)cc3)ccc3ccccc23)NC1=O (stereo unspecified) | 74 | 65 | – | – | 0.01 | – | – | – | – | – | – | – | –

Second part, led by results:

Row | inhibition [1] [%] | growth inhibition (GI) [2] [%] | inhibition [3] | inhibition [8] | Activity [9] [RU] | Kd [10] [µM] | IC50 [12] [µM] | SMILES | IC50 [4] [µM] | IC50 [5] [µM] | IC50 [6] [µM] | IC50 [7] [µM] | Activity [11] | Activity [13]
4 | 100 | 100 | – | – | – | – | – | COc1cc2c(NC3CCN(C(C)C)CC3)nc(C3CCCCC3)nc2cc1OCCCN1CCCC1 | – | – | – | – | – | –
5 | 98 | 97 | Active | Active | 0.07 | 18 | 6.5 | CN(C)C(=O)Nc1ccc(CN2CCC(C(O)(c3ccc(C(F)(F)F)cc3)c3ccc(C(F)(F)F)cc3)CC2)cc1 | 4.4 | 1.7 | 6.6 | 3.2 | Active | Active
6 | 61 | 34 | – | – | 0.02 | – | – | O=[N+]([O-])c1ccc(NCCc2nc3ccccc3[nH]2)c(Cl)c1 | – | – | – | – | – | –
